In ChEMBL document CHEMBL1123300 (J Med Chem, 1986):
Non-standard residues stand in square brackets, D forms with d. Residues, ends and D or L forms follow the SMILES beside them. *: point of attachment. Ala(1-Adamantyl) = N[C@@H](CC12CC3CC(CC(C3)C1)C2)C(=O)O; Sta = CC(C)C[C@H](N)[C@@H](O)CC(=O)O; Adoc = O=C(OC12CC3CC(CC(C3)C1)C2)*; NMeF = CN[C@@H](Cc1ccccc1)C(=O)O; X1 = CC(C)(C)OC(=O)NCCS(=O)(=O)*; αMeF = C[C@](N)(Cc1ccccc1)C(=O)O; Phg = N[C@H](C(=O)O)c1ccccc1; Isovaleryl = CC(C)CC(=O)*; Nle = CCCC[C@H](N)C(=O)O; Nva = CCC[C@H](N)C(=O)O; Cbz = O=C(OCc1ccccc1)*; Boc = CC(C)(C)OC(=O)*; Moc = COC(=O)*

Columns and labels:
Renin [1] = target: T1, Renin (Homo sapiens, UniProt P00797); experiment: In vitro inhibitory activity against human plasma renin; assay type: cell-free
T1 sequence (P00797 whole entry): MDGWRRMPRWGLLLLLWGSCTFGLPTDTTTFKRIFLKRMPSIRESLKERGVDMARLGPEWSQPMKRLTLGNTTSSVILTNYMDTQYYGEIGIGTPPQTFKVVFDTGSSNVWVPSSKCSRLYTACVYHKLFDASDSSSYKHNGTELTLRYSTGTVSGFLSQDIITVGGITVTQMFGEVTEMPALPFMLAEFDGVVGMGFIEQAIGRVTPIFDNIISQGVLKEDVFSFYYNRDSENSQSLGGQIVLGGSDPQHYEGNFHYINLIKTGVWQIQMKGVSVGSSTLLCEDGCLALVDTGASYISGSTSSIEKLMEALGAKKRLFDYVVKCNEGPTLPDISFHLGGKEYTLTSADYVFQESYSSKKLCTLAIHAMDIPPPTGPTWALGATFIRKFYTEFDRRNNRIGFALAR

Renin [2] = target: T2, Renin (Rattus norvegicus, UniProt P08424); experiment: Inhibition of rat plasma renin activity
T2 sequence (P08424 whole entry): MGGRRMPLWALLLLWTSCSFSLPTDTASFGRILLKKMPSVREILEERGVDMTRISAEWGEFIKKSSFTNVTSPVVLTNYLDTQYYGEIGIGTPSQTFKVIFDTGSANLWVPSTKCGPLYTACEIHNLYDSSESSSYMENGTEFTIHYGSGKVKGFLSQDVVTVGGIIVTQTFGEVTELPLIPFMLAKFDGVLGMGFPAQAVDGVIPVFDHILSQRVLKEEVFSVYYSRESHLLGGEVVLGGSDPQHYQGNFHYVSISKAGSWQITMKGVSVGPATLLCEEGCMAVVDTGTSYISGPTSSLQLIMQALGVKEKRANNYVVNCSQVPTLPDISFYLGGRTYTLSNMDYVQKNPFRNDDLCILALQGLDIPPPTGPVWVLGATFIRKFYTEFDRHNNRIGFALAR

Renin [3] = target: T1, Renin; experiment: Inhibition of dog plasma renin activity; assay type: cell-free, Canis lupus familiaris; conditions: target entry is the homologue from another species
Renin [4] = target: T1, Renin; experiment: Inhibition of man plasma renin activity; assay type: cell-free
Renin [5] = target: T1, Renin; experiment: Inhibition of monkey plasma renin activity; assay type: cell-free, Cercopithecidae; conditions: target entry is the homologue from another species
Renin [6] = target: T1, Renin; experiment: In vitro inhibitory activity against dog plasma renin; assay type: cell-free, Canis lupus familiaris; conditions: target entry is the homologue from another species
Renin [7] = target: T2, Renin; experiment: In vitro inhibitory activity against rat plasma renin; assay type: cell-free
Renin [8] = target: T1, Renin; experiment: In vitro inhibitory activity against man (human) plasma renin; assay type: cell-free
Renin [9] = target: T1, Renin; experiment: In vitro inhibitory activity against monkey plasma renin; assay type: cell-free, Cercopithecidae; conditions: target entry is the homologue from another species
Renin [10] = target: T1, Renin; experiment: In vitro inhibitory activity against monkey (Callithrix jacchus) plasma renin; assay type: cell-free; conditions: target entry is the homologue from another species
Outline: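 Pooled plasma from animals whose plasma renin activity was stimulated with furosemide, incubated at 37 °C in pH 7.4 phosphate buffer with phenylmethanesulfonyl fluoride as angiotensinase inhibitor and increasing inhibitor concentrations. Angiotensin I generated was measured by RIA (Haber method). IC50 came from nonlinear logit vs log-concentration regression over five to seven concentrations.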

## COC(=O)CC(O)[C@H](CC(C)C)NC(=O)[C@H](C)NC(=O)CC(O)[C@H](CC(C)C)NC(=O)CCCNC(=O)[C@H](Cc1ccccc1)NC(=O)CC(C)C (stereo not given in full)
Renin [1]
  IC50: 0.2 µM

## COC(=O)C[C@H](O)[C@H](CC(C)C)NC(=O)[C@H](C)NC(=O)C[C@H](O)[C@H](CC(C)C)NC(=O)[C@H](Cc1c[nH]c2ccccc12)NC(=O)[C@H](Cc1c[nH]c2ccccc12)NC(=O)OC(C)(C)C (Boc-WW[Sta]A[Sta]-OMe)
Renin [2]
  IC50: 1 µM

## COC(=O)C[C@H](O)[C@H](CC(C)C)NC(=O)[C@H](C)NC(=O)C[C@H](O)[C@H](CC(C)C)NC(=O)[C@@H](NC(=O)[C@H](Cc1c[nH]c2ccccc12)NC(=O)OCc1ccccc1)C(C)C (Cbz-WV[Sta]A[Sta]-OMe)
Renin [3]
  IC50: 0.042 µM
Renin [4]
  IC50: 0.15 µM
Renin [2]
  IC50: 0.022 µM
Renin [5]
  IC50: 0.025 µM

## CCCC[C@H](NC(=O)[C@H](Cc1ccccc1)NC(=O)OC(C)(C)C)C(=O)N[C@@H](CC(C)C)[C@@H](O)CC(=O)N[C@@H](C)C(=O)N[C@@H](CC(C)C)[C@@H](O)CC(=O)O (Boc-F[Nle][Sta]A[Sta]-OH)
Renin [1]
  IC50: 0.03 µM

## COC(=O)C[C@H](O)[C@H](CC(C)C)NC(=O)[C@H](C)NC(=O)C[C@H](O)[C@H](CC(C)C)NC(=O)[C@H](Cc1c[nH]cn1)NC(=O)[C@H](CC12CC3CC(CC(C3)C1)C2)NC(=O)OC(C)(C)C (Boc-[Ala(1-Adamantyl)]H[Sta]A[Sta]-OMe)
Renin [6]
  IC50: 0.65 µM
Renin [7]
  IC50: 2.2 µM
Renin [8]
  IC50: 0.25 µM
Renin [1]
  IC50: 0.25 µM

## COC(=O)CC(O)[C@H](CC(C)C)NC(=O)[C@H](C)NC(=O)CC(O)[C@H](CC(C)C)NC(=O)[C@@H](NS(=O)(=O)CCNC(=O)OCc1ccccc1)C(C)C (stereo not given in full)
Renin [1]
  IC50: > 10 µM

## COC(=O)C[C@H](O)[C@H](CC(C)C)NC(=O)[C@H](C)NC(=O)C[C@H](O)[C@H](CC(C)C)NC(=O)[C@H](Cc1ccccc1)NC(=O)[C@H](Cc1ccccc1)NC(=O)OC12CC3CC(CC(C3)C1)C2 (Adoc-FF[Sta]A[Sta]-OMe)
Renin [1]
  IC50: 3 µM

## CCC[C@H](NC(=O)[C@H](Cc1ccccc1)NC(=O)OC)C(=O)N[C@@H](CC(C)C)[C@@H](O)CC(=O)N[C@@H](C)C(=O)N[C@@H](CC(C)C)[C@@H](O)CC(=O)OC (Moc-F[Nva][Sta]A[Sta]-OMe)
Renin [1]
  IC50: 0.26 µM

## COC(=O)C[C@H](O)[C@H](CC(C)C)NC(=O)[C@H](C)NC(=O)C[C@H](O)[C@H](CC(C)C)NC(=O)[C@H](Cc1ccccc1)NC(=O)[C@](C)(Cc1ccccc1)NC(=O)OC(C)(C)C (Boc-[αMeF]F[Sta]A[Sta]-OMe)
Renin [1]
  IC50: > 10 µM

## COC(=O)C[C@H](O)[C@H](CC(C)C)NC(=O)[C@H](C)NC(=O)C[C@H](O)[C@H](CC(C)C)NC(=O)[C@H](Cc1ccccc1)NC(=O)[C@H](Cc1ccccc1)N(C)C(=O)OC(C)(C)C (Boc-[NMeF]F[Sta]A[Sta]-OMe)
Renin [7]
  IC50: 17 µM
Renin [8]
  IC50: 15 µM
Renin [9]
  IC50: 15 µM
Renin [1]
  IC50: > 10 µM

## COC(=O)C[C@H](O)[C@H](CC(C)C)NC(=O)[C@H](C)NC(=O)C[C@H](O)[C@H](CC(C)C)NC(=O)[C@H](Cc1ccccc1)NC(=O)[C@H](Cc1ccccc1)NC(=O)CC(C)C (Isovaleryl-FF[Sta]A[Sta]-OMe)
Renin [1]
  IC50: 0.32 µM

## COC(=O)CC(O)[C@H](CC(C)C)NC(=O)[C@H](C)NC(=O)CC(O)[C@H](CC(C)C)NC(=O)[C@H](Cc1ccccc1)NC(=O)[C@@H](Cc1ccccc1)NC(=O)OC(C)(C)C (stereo not given in full)
Renin [1]
  IC50: > 10 µM

## CCC[C@H](N[C@@H](CC(C)C)[C@@H](O)CC(=O)N[C@@H](C)C(=O)N[C@@H](CC(C)C)[C@@H](O)CC(=O)OC)C(=O)N[C@@H](Cc1ccccc1)C(=O)NC(=O)CC(C)C
Renin [6]
  IC50: 0.058 µM
Renin [7]
  IC50: 0.88 µM
Renin [8]
  IC50: 0.042 µM
Renin [1]
  IC50: 0.042 µM
Renin [10]
  IC50: 0.03 µM

## COC(=O)C[C@H](O)[C@H](CC(C)C)NC(=O)[C@H](C)NC(=O)C[C@H](O)[C@H](CC(C)C)NC(=O)[C@H](Cc1ccccc1)NC(=O)[C@H](Cc1ccccc1)NS(=O)(=O)CCNC(=O)OC(C)(C)C (X1-FF[Sta]A[Sta]-OMe)
Renin [1]
  IC50: 0.18 µM

## COC(=O)C[C@H](O)[C@H](CC(C)C)NC(=O)[C@H](C)NC(=O)C[C@H](O)[C@H](CC(C)C)NC(=O)[C@H](Cc1ccccc1)NC(=O)[C@@H](NC(=O)OC(C)(C)C)c1ccccc1 (Boc-[Phg]F[Sta]A[Sta]-OMe)
Renin [1]
  IC50: > 10 µM

## CCC[C@H](NC(=O)[C@H](Cc1ccccc1)NC(=O)OC(C)(C)C)C(=O)N[C@@H](CC(C)C)[C@@H](O)CC(=O)N[C@@H](C)C(=O)N[C@@H](CC(C)C)[C@@H](O)CC(=O)OC (Boc-F[Nva][Sta]A[Sta]-OMe)
Renin [1]
  IC50: 0.051 µM

## COC(=O)CC(O)[C@H](CC(C)C)NC(=O)[C@H](C)NC(=O)CC(O)[C@H](CC(C)C)NC(=O)[C@@H](Cc1ccccc1)NC(=O)[C@H](Cc1ccccc1)NC(=O)OCc1ccccc1 (stereo not given in full)
Renin [1]
  IC50: > 10 µM

## CCCC[C@H](NC(=O)[C@@H](N)Cc1ccccc1)C(=O)N[C@@H](CC(C)C)[C@@H](O)CC(=O)N[C@@H](C)C(=O)N[C@@H](CC(C)C)[C@@H](O)CC(=O)OC (H-F[Nle][Sta]A[Sta]-OMe)
Renin [1]
  IC50: 7.7 µM

## COC(=O)CC(O)[C@H](CC(C)C)NC(=O)[C@H](C)NC(=O)CC(O)[C@H](CC(C)C)NC(=O)CNC(=O)[C@H](Cc1ccccc1)NC(=O)CC(C)C (stereo not given in full)
Renin [1]
  IC50: 4.7 µM

## COC(=O)C[C@H](O)[C@H](CC(C)C)NC(=O)[C@H](C)NC(=O)C[C@H](O)[C@H](CC(C)C)NC(=O)[C@H](Cc1ccccc1)NC(=O)[C@H](Cc1ccccc1)NC(C)=O (Ac-FF[Sta]A[Sta]-OMe)
Renin [1]
  IC50: 1.4 µM

## COC(=O)C[C@H](O)[C@H](CC(C)C)NC(=O)[C@H](C)NC(=O)C[C@H](O)[C@H](CC(C)C)NC(=O)[C@H](CC(C)C)NC(=O)[C@H](Cc1ccccc1)NC(=O)CC(C)C (Isovaleryl-FL[Sta]A[Sta]-OMe)
Renin [1]
  IC50: 0.075 µM

## COC(=O)C[C@H](O)[C@H](CC(C)C)NC(=O)[C@H](C)NC(=O)C[C@H](O)[C@H](CC(C)C)NC(=O)[C@H](CCCCN)NC(=O)[C@H](Cc1ccccc1)NC(=O)CC(C)C (Isovaleryl-FK[Sta]A[Sta]-OMe)
Renin [1]
  IC50: > 10 µM

## COC(=O)C[C@H](O)[C@H](CC(C)C)NC(=O)[C@H](C)NC(=O)C[C@H](O)[C@H](CC(C)C)NC(=O)[C@H](Cc1ccccc1)NC(=O)[C@H](Cc1ccccc1)NC(=O)OC(C)(C)C
Renin [6]
  IC50: 0.076 µM
Renin [7]
  IC50: 0.19 µM
Renin [9]
  IC50: 0.13 µM
Renin [1]
  IC50: 0.19 µM

## COC(=O)C[C@H](O)[C@H](CC(C)C)NC(=O)[C@H](C)NC(=O)C[C@H](O)[C@H](CC(C)C)NC(=O)[C@@H]1CCCN1C(=O)[C@H](Cc1ccccc1)NC(=O)OCc1ccccc1 (Cbz-FP[Sta]A[Sta]-OMe)
Renin [1]
  IC50: 10 µM

## COC(=O)C[C@H](O)[C@H](CC(C)C)NC(=O)[C@H](C)NC(=O)C[C@H](O)[C@H](CC(C)C)NC(=O)[C@H](Cc1c[nH]cn1)NC(=O)[C@H](Cc1c[nH]c2ccccc12)NC(=O)OC(C)(C)C (Boc-WH[Sta]A[Sta]-OMe)
Renin [4]
  IC50: 0.14 µM
Renin [2]
  IC50: 1.3 µM
Renin [1]
  IC50: 0.14 µM
Renin [5]
  IC50: 0.11 µM

## COC(=O)C[C@H](O)[C@H](CC(C)C)NC(=O)[C@H](C)NC(=O)C[C@H](O)[C@H](CC(C)C)NC(=O)[C@H](Cc1c[nH]c2ccccc12)NC(=O)[C@H](Cc1ccccc1)NC(=O)OCc1ccccc1 (Cbz-FW[Sta]A[Sta]-OMe)
Renin [1]
  IC50: 1.4 µM
